# Source: PubChem BioAssay AID588749 (Vanderbilt Specialized Chemistry Center, 2011)
# Activity calls are given as the source filed them.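 Rule for the calls: active = a clear dose-dependent calcium response in rat M1 cells, with a fitted half-maximal potency; inactive = the rest.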
# Molecular target: Muscarinic acetylcholine receptor M1 (Rattus norvegicus) (UniProt P08482)
# Test: rat M1 positive allosteric modulation, dose response, counter-screen for M4 PAM project, CHO cells, calcium fluorescence (AID 588749)
# Details: Fluo-4 calcium fluorescence
# How it was run: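 Material: rat M1 CHO cells. Also added: acetylcholine at EC20, followed by acetylcholine at EC80. Schedule: 144 s compound pre-incubation, 37 °C. Detection: Fluo-4 calcium flux fluorescence. Measure: % max ACh response and EC50.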
# Muscarinic acetylcholine receptor M1 (Rattus norvegicus), sequence (P08482 whole entry, looked up): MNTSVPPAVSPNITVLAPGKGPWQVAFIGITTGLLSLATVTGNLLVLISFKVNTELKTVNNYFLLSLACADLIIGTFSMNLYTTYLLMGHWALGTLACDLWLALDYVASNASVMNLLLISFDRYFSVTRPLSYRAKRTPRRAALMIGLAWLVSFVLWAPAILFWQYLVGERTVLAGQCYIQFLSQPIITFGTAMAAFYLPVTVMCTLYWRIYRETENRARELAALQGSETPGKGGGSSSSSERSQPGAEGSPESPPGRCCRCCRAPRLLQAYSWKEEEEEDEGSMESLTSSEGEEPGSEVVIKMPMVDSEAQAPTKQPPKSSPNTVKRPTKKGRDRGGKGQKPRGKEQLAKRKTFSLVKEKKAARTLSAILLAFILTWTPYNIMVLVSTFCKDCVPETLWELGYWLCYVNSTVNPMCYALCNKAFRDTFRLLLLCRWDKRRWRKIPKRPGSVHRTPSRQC
structure (smiles),measurement,setting,value
Cc1nc2sc(C(=O)NCc3cccc(F)c3F)c(N)c2c(C)c1Cl,percent of ACh max response,at 30 µM (top of the series),inactive
Cc1nc2sc(C(=O)NCc3cccnc3)c(N)c2c(C)c1Cl,percent of ACh max response,at 45.3 µM (top of the series),inactive
Cc1nc2sc(C(=O)NC3CC3)c(N)c2c(C)c1Cl,EC50,,0.943 µM
Cc1nc2sc(C(=O)NCCc3ccncc3)c(N)c2c(C)c1Cl,percent of ACh max response,at 30 µM (top of the series),inactive
Cc1nc2sc(C(=O)NCc3ccncc3)c(N)c2c(C)c1Cl,percent of ACh max response,at 45.3 µM (top of the series),inactive
Cc1nc2sc(C(=O)NCc3ccncn3)c(N)c2c(C)c1Cl,percent of ACh max response,at 30 µM (top of the series),inactive
Cc1nc2sc(C(=O)NCc3nccs3)c(N)c2c(C)c1Cl,percent of ACh max response,at 30 µM (top of the series),inactive
Cc1nc2sc(C(=O)NCc3ccc4c(c3)OCO4)c(N)c2c(C)c1Cl,percent of ACh max response,at 36.8 µM (top of the series),inactive
Cc1nc2sc(C(=O)NCc3ccccc3)c(N)c2c(C)c1Cl,percent of ACh max response,at 37.4 µM (top of the series),inactive
